# Most compounds without a hit are left out; they make up all but 3% or so of the library.
# S1P1 ag-PAM: agonists and agonism potentiators of human S1P1 receptor; hit rate 0.57% among 56,000; activation, % at 9.5 µM; S1P1 CRE-bla cells, forskolin, beta-lactamase FRET, potentiator mode; S1P1 agonist co-added at EC20, 2 nM; 100% = saturating reference agonist, 0% = basal; AID 449; P21453;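 active = activation above a cutoff set at the mean activation of all tested compounds plus 3 SD, cut at about 54% in these data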;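 also: forskolin at 4 µM as EC80 and the EC20 agonist is SEW2871; 100% = SEW2871 at its EC100 plus forskolin at EC80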
# Target sequence (P21453 whole entry, looked up): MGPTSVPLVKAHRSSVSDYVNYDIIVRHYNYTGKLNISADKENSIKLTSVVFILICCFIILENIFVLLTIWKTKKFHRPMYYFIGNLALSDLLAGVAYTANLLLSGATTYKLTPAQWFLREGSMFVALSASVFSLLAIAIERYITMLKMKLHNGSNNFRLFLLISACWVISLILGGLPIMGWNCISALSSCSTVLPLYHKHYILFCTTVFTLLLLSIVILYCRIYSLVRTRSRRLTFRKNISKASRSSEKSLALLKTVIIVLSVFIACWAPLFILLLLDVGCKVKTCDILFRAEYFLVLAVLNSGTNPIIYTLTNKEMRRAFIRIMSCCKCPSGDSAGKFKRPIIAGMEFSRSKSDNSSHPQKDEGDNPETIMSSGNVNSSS
# S1P3 agonist: agonists of human S1P3 receptor; Q99500; S1P3 NFAT-BLA reporter cells, agonism, FRET ratio; relative to 1 µM S1P, basal subtracted; activation, % at 4.5 µM; hit rate 0.1% among 60,000; AID 373;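 active = activation above the screen-wide mean plus 3 SD, cut at about 4.5% in these data, passing the limit was not always enough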
#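 Assay system: CHO cells stably expressing human S1P3, Gα16 and NFAT-β-lactamase reporter. Timing: overnight plating, 4 h compound 37 °C, 2 h substrate RT. Signal: β-lactamase FRET emission ratio 460/535 nm. Measure: percent activation versus median 1 µM S1P response, basal-subtracted, per plate. Repeats: primary screen single test, confirmation screen in triplicate.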
# HTR1A agonist: 5-HT1a (human) receptor agonism; CHO 5-HT1a Ga15 NFAT-bla reporter, FRET ratio; 0% basal, 100% maximal reference agonist; P08908; activation, % at 10 µM; hit rate 0.56% among 65,000;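 active = activation above the screen-wide mean activation plus 3 SD, cut at about 19% in these data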;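 also: 0% = DMSO wells and 100% = 5-CT at EC100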
# 5HT1E antag: antagonists of human 5-HT1E serotonin receptor; P28566; CHO 5-HT1E Ga15 NFAT-bla reporter, FRET, antagonist; inhibition, % at 6 µM; hit rate 0.99% among 65,000; AID 571;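 active = inhibition above a set limit, the mean inhibition across every tested compound plus 3 SD, cut at about 29% in these data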;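 also: signal is the 460 over 535 nm emission ratio of beta-lactamase substrate; 0% = agonist plus DMSO wells and 100% = wells without agonist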
# 5HT1E ag: activates the human 5-HT1E serotonin receptor; CHO 5-HT1E Ga15 NFAT-bla reporter, FRET; 0% DMSO wells, 100% control agonist wells; activation, % at 6 µM; hit rate 0.69% among 65,000; AID 574;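 active = activation above a set limit, the screen-wide mean activation plus 3 SD, cut at about 8.5% in these data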;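 also: 100% = positive control agonist at 1 µM giving full maximal response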
# 5HT1a antag: 5-HT1a (human) receptor antagonism | inhibition, % at 10 µM | hit rate 0.68% among 62,000 | CHO 5-HT1a Ga15 NFAT-bla reporter, antagonist mode | AID 612;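 active = inhibition above the mean of all tested compounds plus 3 SD, cut at about 43% in these data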;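 also: receptor stimulated by 5-CT agonist at 100 nM near EC80; beta-lactamase reporter measured by ratiometric fluorescence of a cleavable substrate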
# Starred values were filed as active, the others as inactive; . = not tested or not shown.
SMILES,S1P1 ag-PAM,S1P3 agonist,HTR1A agonist,5HT1E antag,5HT1E ag,5HT1a antag
Oc1c(I)cc(Cl)c2cccnc12,-22,-1,-2,-15,2,.
C=CCc1ccccc1OCCCCN1CCCC1,-4,-2,2,7,10*,20
Cc1cc(-n2c(C)cc(C(=O)CN3C(=O)NC4(CCCCC4C)C3=O)c2C)no1 (stereo not given),15,0,-2,5,0,-2
COc1ccccc1N1CCN(C(c2ccc(C)cc2)c2nnnn2C(C)C)CC1 (stereo not given),-31,-1,-3,-1,0,31
CC1NC2(C(=O)N(Cc3ccccc3)c3ccccc32)C2C(=O)N(c3ccccc3)C(=O)C12 (stereo not given),-19,-1,-1,12,0,7
CCC(C)(C(=O)NC1CCCC1)N(Cc1cccs1)C(C)=O (stereo not given),.,.,-2,6,0,16
O=C(Nc1cccc(Cl)c1)N1CCN(c2ncccn2)CC1,-1,0,-2,-5,-2,-7
Cc1nn(C)c(C)c1NS(=O)(=O)c1ccccc1,-24,0,-1,6,0,-10
COCCNC(=O)CN(C(=O)Cn1nnc2ccccc21)c1ccccc1,5,-1,-3,9,-1,7
N#Cc1cc2cc3c(cc2nc1N1CCOCC1)OCO3,-3,-1,7,-9,0,-3
O=C(CCc1nc(-c2ccccc2F)no1)NCCc1ccccc1Cl,-5,-1,-2,-18,15*,4
CC(=O)Nc1nonc1-c1nc2ccccc2n1N(C(C)=O)C(C)=O,1,-1,1,8,-1,2
CCOC(=O)CSc1n[nH]c(-c2ccco2)n1,-25,-1,-3,13,0,9
O=C(Nc1ccc(C(F)(F)F)cc1)C1CCCN1S(=O)(=O)c1cccc2cccnc12 (stereo not given),66*,0,-2,10,-1,-2
COC(=O)c1cc(NC(=O)CSc2nc(C)cc(=O)[nH]2)cc(C(=O)OC)c1,14,0,0,-3,0,-11
Cc1c(-c2ccccc2)nc(N)c(C#N)c1-c1ccco1,-81,0,17,31*,0,-2
COc1ccccc1-c1nnc2sc(-c3cc4ccccc4o3)nn12,-8,0,-2,36*,0,19
Cc1cc(C(=O)COC(=O)c2csc3c2CCCC3)c(C)n1C,79*,0,0,2,-1,2
Cc1ccc2[nH]c(=O)c(N3CCOCC3)c(-c3ccccc3)c2c1,.,0,4,11,0,52*
CCOCC(=O)Nc1nnc(C)s1,11,0,-1,5,0,-1
Cc1ccc(CCNC(=O)c2coc3nc4ccccc4nc23)cc1,-48,1,3,-3,13*,-17
COc1cc2c(cc1OC)-c1cc(NC3CCCCC3)nc(=O)n1CC2,-62,2,2,36*,2,9
CN(c1cc(=O)n2ccccc2n1)C1CCCCC1,3,0,30*,16,-1,-2
Cc1ccccc1N(C(=O)CCC(=O)Nc1ccccn1)C(C(=O)NC(C)C)c1ccc(O)cc1 (stereo not given),-17,1,0,-4,1,3
CCCOC(=O)CSc1nnc(-c2ccccc2Cl)o1,-18,0,-1,-3,1,-12
Cc1cc(C)cc(CC2CC(=O)N(c3ccc4c(c3)OCCO4)C2=O)c1 (stereo not given),3,-2,-2,-2,0,6
CCn1c2ccccc2c2nnc(SCC(=O)c3ccccc3)nc21,-70,0,3,31*,-1,-13
Cc1nc(N2CCN(c3ccccc3)CC2)c2c3c(sc2n1)CCC3,-24,0,1,-16,2,9

# Source: PubChem BioAssay (The Scripps Research Institute Molecular Screening Center)
